Rows were chosen to be rich in hits. Some 11% of all compounds tested hit in one or more screens of this group.
Diaphorase inh: inhibits diaphorase or chemically oxidizes, flagging diaphorase assay artifacts. 0.69% of 190,000 active. diaphorase resazurin-to-resorufin fluorescence, NADH, 16 min; bacterial (C. kluyveri) enzyme, not human. inhibition, % at 20 µM;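 active means primary screen inhibition at 20 µM above a set limit, cut at about 50% in these data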
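Assay system: diaphorase enzyme from Clostridium kluyveri. Quantity: enzyme working solution with 0.14 U/mL diaphorase. Schedule: reaction incubation of 16 min at room temperature. Technique: resorufin fluorescence, excitation 544 nm, emission 590 nm. Controls: No-NADH positive control and DMSO neutral control.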
G6PDH counter: L. mesenteroides G6PDH inhibition counter-screen | Purified L. mesenteroides G6PDH, diaphorase/resazurin coupled fluorescence, 45 min | inhibition, % at 5 µM | 0.12% of 200,000 active
WT yeast gro inh: growth inhibition of WT yeast, mitochondrial fusion screen; mitochondrial fusion phenotypic screen, WT strain; inhibition, % at 10 µM; 2.1% of 190,000 active; AID 1362; in the data active means inhibition above about 58%; tested in S. cerevisiae
Diaphorase act: counter-screen for diaphorase-based assays: diaphorase activators and chemical reducers; Diaphorase/resazurin coupled assay, resorufin fluorescence, 16 min; active compounds read high; 1 = vehicle wells, 0 = NADH-free wells; activation factor at 20 µM; 0.005% of 190,000 active; AID 1229;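 active means diaphorase activity raised at least twofold by the compound at 20 µM; inactive means activation factor below 2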
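Test system: Clostridium kluyveri diaphorase, purified enzyme; input: enzyme 0.07 U/mL final; buffer or medium: 50 mM HEPES pH 7.4 with 4.542 mM MgCl2, 0.005% Tween 20; also added: 0.114 mM NADH and 0.1 mM resazurin, final amounts; schedule: 16 min enzyme reaction, ambient temperature; technique: fluorescence of resorufin, 544 nm excitation, 590 nm emission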
Lmaj promast: reduces viability of Leishmania major promastigotes. resazurin fluorescence viability. inhibition, % at 10 µM. 9% of 200,000 active. AID 1063;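 further: promastigotes grown with compound for 44 hours at 28 °C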
Numbers stand for hits; 0 = inactive; - = not tested or not shown. Unless noted, no stated cut-off is given here; in the data, active means inhibition above about 50%; inactive means the rest.

SMILES	Diaphorase inh	G6PDH counter	WT yeast gro inh	Diaphorase act	Lmaj promast
CCn1c(SCC(N)=O)nnc1-c1ccc(S(=O)(=O)N2CCN(C)CC2)cc1	0	0	0	0	0
O=C(NC1CC1)C1CCN(C2CCN(C(=O)/C=C/c3ccc(F)cc3)CC2)CC1	0	0	0	0	66
OC(CSc1ccccc1Cl)CN1CCN(c2ccc(F)cc2)CC1 (configuration not stated)	0	0	0	0	91
O=C(CN1CCCc2ccccc21)NC(=O)NCc1ccco1	0	0	0	0	0
O=C(Nc1cc(Cl)ccc1Cl)c1ccc(-c2ccccc2)cc1	0	0	0	0	51
CCN1CCN(C2=CC3=CC(=C(C#N)C#N)CCC3CC2)CC1 (configuration not stated)	0	0	0	0	88
COc1cccc(CNC(=O)CN(c2cc(C)cc(C)c2)S(=O)(=O)c2c(C)noc2C)c1	0	0	0	0	65.2
O=C1c2cccc3cccc(c23)C(=O)N1CCCc1n[nH]c(=S)n1-c1ccccc1	0	0	0	0	0
CCc1ccc2c(c1)c(N=NC1=NC(=O)CS1)c(O)n2C	84	0	0	0	0
COc1ccc(/C=N/NC(=O)COc2cccc3cccnc23)cc1OC	0	0	0	0	0
COc1ccc2cc(C(=O)Nc3ccc(F)cc3)sc(=O)c2c1OC	0	0	0	0	0
Cc1ccc(C(=O)O/N=C(\N)c2nonc2N)cc1	0	0	0	0	0
CCOc1cc(/C=C2\N=C(SCC)SC2=O)cc([N+](=O)[O-])c1OC(C)=O	90.1	0	0	0	0
COc1cccc(Nc2nc(NCC3CCCO3)c3ccccc3n2)c1 (configuration not stated)	0	0	0	0	100
Cc1c(NC(=O)C(C)OC(=O)c2cccs2)c(=O)n(-c2ccccc2)n1C (configuration not stated)	0	0	0	0	0
O=C1c2ccccc2C(=O)c2c1ccc1c(=O)n(C3CCCCC3)[nH]c21	0	0	0	0	99
CC(C)CNC(=O)c1ccccc1NC(=O)Nc1ccccc1	0	0	0	0	0
Cc1ccc(C(C)C)c(OCc2ccc(C(=O)N/N=C/c3cccc(O)c3O)cc2)c1	0	0	0	0	100
Cc1ccc(-n2c(N)c(C(=O)Nc3c(C)n(C)n(-c4ccccc4)c3=O)c3nc4ccccc4nc32)cc1	0	0	0	0	60
O=C(CSc1cccc[n+]1[O-])c1ccccc1Br	0	0	0	0	99
CN(C)CCCNC(=O)c1cc2sc3ccccc3c2s1	0	0	0	0	92
O=C(N/N=C/c1ccccn1)c1cc([N+](=O)[O-])cc([N+](=O)[O-])c1	0	0	0	0	89
CCN(CC)c1ccc(C(=S)NCc2ccccc2)cc1	0	0	67	0	0
O=C(Nc1nc(-c2ccccn2)cs1)C1CCCC1	0	0	0	0	79
CN(C)c1ccc(/C=C/c2ccncc2)cc1	0	0	0	0	0
SMILES	Diaphorase inh	G6PDH counter	WT yeast gro inh	Diaphorase act	Lmaj promast
Cn1cccc1Cc1nnc(SCC(=O)Nc2cccc(Cl)c2)n1-c1ccc(F)cc1	0	0	0	0	62
O=C(c1ccco1)N1CCN(S(=O)(=O)Cc2ccc(Cl)cc2)CC1	0	0	0	0	0
O=c1oc2ccccc2c2c1nc(C(F)(F)F)n2-c1ccccc1	0	0	0	0	0
Cc1sc(CO)c(Sc2ccccc2)c1C(=O)O	0	0	0	0	0
COc1cc(C(=O)O/N=C2\C=CC(=O)C=C2C)cc(OC)c1OC	58	0	0	0	97
CC(C)=CC(=O)NCc1c(Cl)cccc1-n1cccc1	0	0	0	0	0
CCOc1ccc(CCNC(=O)C2CCCN(C(=O)N(C)C)C2)cc1OCC (configuration not stated)	0	0	0	0	0
COc1ccccc1-n1c(CNC(=O)c2ccco2)nnc1SCC(=O)Nc1ccc(F)cc1	0	0	0	0	0
S=C(c1ccc(-c2cccc(Cl)c2)o1)N1CCCCC1	0	0	58	0	0
O=C(NCCn1cc(SCc2ccc(F)cc2)c2ccccc21)c1c(F)cccc1F	0	0	0	0	0
CC1CCN(C2CCN(S(=O)(=O)c3ccc(F)cc3)CC2)CC1	0	0	0	0	89.6
CC(C)c1[nH]nc2c1C(c1cccnc1)C(C#N)=C(N)O2 (configuration not stated)	0	0	0	0	0
